According to ChEMBL document CHEMBL4020800, “The design, synthesis, and anti-inflammatory evaluation of a drug-like library based on the natural product valerenic acid” (Bioorg Med Chem Lett, 2017):
The source made the active and inactive calls. The rule behind the calls is not given here.

Tests used:
Keratinocyte [1] = assay: Antiinflammatory activity in primary human […] keratinocytes assessed as inhibition of IL-17A/TNF-alpha induced IL-8 production preincubated for 2 hrs followed by cytokine addition measured after 72 hrs by HTRF assay; format: functional, cell-based
How it was run: (§1)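 Primary human keratinocytes were stimulated with IL-17, and the inflammatory response was read as increased IL-8 secretion. Cell viability was measured in the same cells as a secondary readout to separate specific inhibition from cytotoxicity. Betamethasone served as the assay control. Maximal inhibition of IL-8 release or of viability was recorded alongside IC50 where calculated.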

Keratinocyte [2] = assay: Antiinflammatory activity in primary human […] keratinocytes assessed as inhibition of IL-17A/TNF-alpha induced IL-8 production at 10 uM preincubated for 2 hrs followed by cytokine addition measured after 72 hrs by HTRF assay relative to control; format: functional
Keratinocyte [3] = assay: Cytotoxicity against primary human […] keratinocytes assessed as inhibition of cell viability preincubated for 2 hrs followed by cytokine addition measured after 72 hrs by PrestoBlue staining based fluorescence assay; how it was run: as §1
[4] = Cytotoxicity against primary human […] keratinocytes assessed as inhibition of cell viability at 10 uM preincubated for 2 hrs followed by cytokine addition measured after 72 hrs by PrestoBlue staining based fluorescence assay relative to control; set-up: species or system Keratinocyte; conditions: read-out: Imax
PBMC = assay: Antiinflammatory activity in human PBMC assessed as inhibition of LPS-induced TNF-alpha production after 16 hrs by AlphaLisa assay; format: functional, cell-based
[5] = Homo sapiens, Keratinocyte, read-out: IC50

Structure (SMILES) | IC50 (Keratinocyte [1]; keratinocyte) | IC50 (Keratinocyte [1]; [5]) [µM] | Imax (Keratinocyte [2]) [%] | IC50 (Keratinocyte [3]; keratinocyte) | inhibition at 72 h, 10 µM [4] [%] | inhibition (PBMC) | IC50 (Keratinocyte [3]; [5]) [µM]
COCCNC(=O)/C(C)=C/[C@@H]1CC[C@@H](C)[C@H]2CCC(C)=C12 | Not Active | – | 30 | Not Active | 7 | inactive | –
C[C@H]1C[C@H]2[C@@H]3CCC4=CC(=O)C=C[C@]4(C)[C@@]3(F)[C@@H](O)C[C@]2(C)[C@@]1(O)C(=O)CO [BETAMETHASONE] | – | – | 49 | – | – | – | 0.3
CC1=C2[C@H](/C=C(\C)C(=O)NCc3ccc(F)cc3)CC[C@@H](C)[C@H]2CC1 | – | 4.9 | 70 | – | 61 | inactive | 9.6
CC1=C2[C@H](/C=C(\C)C(=O)NCCc3ccccc3)CC[C@@H](C)[C@H]2CC1 | – | 7.5 | 64 | Not Active | 11 | inactive | –
CC1=C2[C@H](/C=C(\C)C(=O)NCc3ccccc3F)CC[C@@H](C)[C@H]2CC1 | – | 2.8 | 85 | – | 72 | inactive | 8.7
CC1=C2[C@H](/C=C(\C)C(=O)NCCc3ccccn3)CC[C@@H](C)[C@H]2CC1 | Not Active | – | 14 | Not Active | 20 | inactive | –
CC1=C2[C@H](/C=C(\C)C(=O)NCCc3ccc(Br)cc3)CC[C@@H](C)[C@H]2CC1 | – | 8.3 | 60 | Not Active | 24 | inactive | –
CC1=C2[C@H](/C=C(\C)C(=O)O)CC[C@@H](C)[C@H]2CC1 [VALERENIC ACID] | – | – | 4 | Not Active | 15 | inactive | –

More lines, main results first:

IC50 (Keratinocyte [1]; keratinocyte) | IC50 (Keratinocyte [1]; [5]) [µM] | Structure (SMILES) | Imax (Keratinocyte [2]) [%] | IC50 (Keratinocyte [3]; keratinocyte) | inhibition at 72 h, 10 µM [4] [%] | inhibition (PBMC) | IC50 (Keratinocyte [3]; [5]) [µM]
– | 2.9 | CC1=C2[C@H](/C=C(\C)C(=O)NCc3ccccc3)CC[C@@H](C)[C@H]2CC1 | 84 | – | 72 | inactive | 9
– | 4.7 | CC1=C2[C@H](/C=C(\C)C(=O)NCc3cccc(F)c3)CC[C@@H](C)[C@H]2CC1 | 79 | – | 67 | inactive | 9.6
Not Active | – | CC1=C2[C@H](/C=C(\C)C(=O)NCCC(C)C)CC[C@@H](C)[C@H]2CC1 | 22 | Not Active | 9 | inactive | –
Not Active | – | CC1=C2[C@H](/C=C(\C)C(=O)NCCc3ccc(F)cc3)CC[C@@H](C)[C@H]2CC1 | 44 | Not Active | 17 | inactive | –
Not Active | – | CC1=C2[C@H](/C=C(\C)C(=O)NCCN3CCOCC3)CC[C@@H](C)[C@H]2CC1 | 17 | Not Active | 12 | inactive | –
